# Source: PubChem (several laboratories)
# A selection: hits, their analogues and other compounds. The true share with any hit is near 2.1%.
# iPSC survival up: enhancers of single-cell hiPSC survival, primary screen, ATPlite luminescence; 100% = ROCK inhibitor wells, 0% = DMSO; 360,000 compounds, 0.044% hits; survival enhancement, % at 20 µM; AID 602274, 2012; in the data active = survival enhancement above about 18%;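 note: cells exposed to compounds for 16 hours before the ATP read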
# CRFBP-R2 block: antagonists of CRF-BP/CRF-R2 complex, primary screen, cell-based, HEK293, calcium dye fluorescence, uHTS; CRF-induced calcium fluorescence; inhibition, % at 11.8 µM; 350,000 compounds, 0.59% hits;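 active = inhibition of the ligand-induced calcium signal above about 50% at the single tested concentration, limit read from the data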
# CRFR2-BP ag: agonists of CRF-BP/CRF-R2 complex, primary screen, cell-based, HEK293, calcium dye fluorescence, uHTS; CRF-binding protein / CRF receptor 2 complex (human); calcium dye fluorescence (FLIPR); percent of saturating CRF peptide response; activation, % at 13.2 µM; 350,000 compounds, 0.46% hits;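 active = activation of at least 50%, plus an integration ratio under a set limit after plate pattern correction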;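 note: plate controls were neutral control wells without compound for no effect and CRF at EC100 for full effect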
# UCH37 DUB inh: inhibitors of human UCH37 deubiquitinase, primary screen, biochemical, Ub-AMC cleavage, fluorescence; 330,000 compounds, 0.33% hits; purified proteasome/UCH37; inhibition, % (test concentration not listed); Ubiquitin carboxyl-terminal hydrolase isozyme L5 (Homo sapiens), Q9Y5K5;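 active = mean inhibition over replicate wells above about 20%, limit read from the data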;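 note: 0% = compound-free wells with enzyme and 100% = wells lacking proteasome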
# Target sequence (Q9Y5K5 whole entry, looked up): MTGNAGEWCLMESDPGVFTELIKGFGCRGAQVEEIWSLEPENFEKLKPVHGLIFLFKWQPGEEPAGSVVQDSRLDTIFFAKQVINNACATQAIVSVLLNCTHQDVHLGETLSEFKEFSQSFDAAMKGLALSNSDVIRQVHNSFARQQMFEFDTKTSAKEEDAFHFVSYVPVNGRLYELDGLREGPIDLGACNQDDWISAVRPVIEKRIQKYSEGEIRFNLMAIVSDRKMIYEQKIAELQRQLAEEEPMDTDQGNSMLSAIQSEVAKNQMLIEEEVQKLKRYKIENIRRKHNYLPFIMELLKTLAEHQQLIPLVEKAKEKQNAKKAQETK
#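 Signal – fluorescence, ex 355 nm, em 460 nm · System – Proteasome-bound UCH37 · Input – 0.15 nM proteasome as dispensed · Timing – 30 min preincubation with enzyme, 25 min cleavage at room temperature · Read-out basis – percent inhibition of cleavage signal versus uninhibited and no-proteasome wells · Medium – Tris-HCl pH 7.4 with ATP-MgCl2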
# Cardio protect: cardioprotection against H2O2-induced cell death, primary screen, uHTS, H9c2 cells, ATPLite luminescence. H9c2 cardiomyocytes, H2O2 injury protection, 2 h. protection from H2O2 cell death, % at 20 µM. 360,000 compounds, 0.63% hits. AID 588492, 2011;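 active = compounds giving at least 50% protection of heart cells from peroxide-induced death in the single-dose screen, raw or plate-pattern-corrected value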;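 note: 0% = DMSO wells with peroxide and 100% = DMSO wells without peroxide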
# MIN6 prolif-1: inducers of MIN6 beta-cell proliferation, primary screen, ATP luminescence, uHTS; MIN6 cells proliferation, ATPlite luminescence, 48 h; cells starved in 0.2% serum; 100% = growth in 10% serum; proliferation, % at 10 µM; 330,000 compounds, 0.29% hits; AID 2380, 2010;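 active = compounds whose signal lies at least 3.5 SD above the mean of all wells on their plate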;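 note: 0% = DMSO-treated cells in low-serum medium and 100% = 10% serum control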
# MIN6 prolif-2: inducers of beta-cell proliferation in MIN6, confirmation, MIN6 cells, mouse; shares compounds with MIN6 prolif-1; ATPlite luminescence, 48 h; cells kept in 0.2% serum; scaled between 0.2% and 10% serum; proliferation increase, % at 50 µM; 920 tested, under 10 active;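 active = proliferation increase above 40% at any of the four tested concentrations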
# Numbers without * were called inactive; nt = not tested or not shown; ! = a repeat was not active.
SMILES,iPSC survival up,CRFBP-R2 block,CRFR2-BP ag,UCH37 DUB inh,Cardio protect,MIN6 prolif-1,MIN6 prolif-2
CSc1ccc(C=NNC(=O)CN2CCN(Cc3ccc(C)cc3)CC2)cc1,nt,nt,nt,3,nt,nt,nt
COc1ccc2c(Cl)c(C(=O)NN=C3CCCC(=O)C3)sc2c1,nt,nt,nt,7,nt,nt,nt
COc1ccc(/C(C)=N/NC(=O)C(NC(=O)c2ccccc2)c2n[nH]c(=O)c3ccccc23)c(OC)c1 (stereo not drawn),0,-29,21,nt,7,6.8*,4
O=C(NN=Cc1cccc(O)c1)c1ccc(COc2ccc3c(c2)CCC3)o1,nt,nt,nt,3,nt,nt,nt
Nc1ccc[n+](Cc2ccccn2)c1,3,1,0,-51,5,4.9*,1
CC(C)(C)NC(=O)C12CC3CC(CC(Cl)(C3)C1)C2,0,8,-2,-1,1,8.0*,-2
C=CC[C@H](CC(=O)NCCO)C(=O)N[C@@H](COC(=O)[C@@H](CC=C)CC(=O)OC(C)(C)C)Cc1c[nH]c2ccccc12,3,-3,-1,-1,4,-4,nt
CS(=O)(=O)NCCNc1ccc(Cl)cc1[N+](=O)[O-],0,28,-2,6,-3,7.7*,-1
CN(CC(=O)Nc1c(Cl)cccc1Cl)C(=O)CCNS(=O)(=O)c1ccccc1C(F)(F)F,0,-12,-1,nt,-5,12*,0
O=C(Nc1ccc([N+](=O)[O-])cc1Cl)c1cccc([N+](=O)[O-])c1,-2,25,-1,nt,-17,nt,nt
CCCn1c(SCC(=O)c2c(C)[nH]c(C)c2C(=O)OCC)nc2ccccc21,0,17,0,5,9,6.8*,-4
CCN(C(=O)CSc1ncccn1)c1c(N)n(Cc2ccccc2)c(=O)[nH]c1=O,0,19,-1,nt,2,16*,-2
O=C(Cc1ccc(-c2ccccc2)cc1)Nc1ccccc1,2,-2,0,0,-10,6.0*,-1
O=C(NN=C/C=C/c1ccco1)C1COc2ccccc2O1 (stereo not drawn),nt,nt,nt,10,nt,nt,nt
CCCc1nc(Cl)c(C#N)c2c1CCCC2,4,25,-3,19,-2,9.0*,7
CC1CCCC(C)N1C(=O)c1cccc2c1-c1ccccc1/C2=N/O (stereo not drawn),4,-11,-3,nt,-12,5.5*,-6
Cc1ccnc(NC(=O)c2cccc(S(=O)(=O)N3CCN(c4ccccc4)CC3)c2)c1,0,4,0,1,-12,-5,nt
COc1ccc(CN2CCCCC2c2cccnc2)c(OC)c1C (stereo not drawn),-2,8,0,2,3,6.7*,-1
O=C(Nc1ccc2c(c1)OCO2)c1cnn2c(C(F)(F)F)cc(-c3ccco3)nc12,2,-6,1,5,93*,0,nt
O=C(c1ccco1)N1CCCC(c2nc3c(nnn3Cc3c(Cl)cccc3Cl)c(=O)[nH]2)C1 (stereo not drawn),1,-2,-1,4,1,8.4*,-6
Brc1ccc(C=NNc2ccccc2)cc1,nt,nt,nt,7,nt,nt,nt
COc1ccc(NC(=O)c2ccccc2NS(=O)(=O)c2ccc(C)cc2)c([N+](=O)[O-])c1,3,21,0,5,-2,6.2*,-6
OC1CCCN(c2c3c(nc4cc(-c5cccc(F)c5)nn24)CCCC3)C1 (stereo not drawn),0,-27,0,-41,-3,1,nt
Cc1c(Cl)cnc(NC(=O)COC(=O)c2cccs2)c1Cl,0,6,0,4,5,-5,nt
COc1ccccc1NC(=O)CCCN1C(=O)C(c2ccccc2)Oc2cccnc21 (stereo not drawn),-1,3,1,6,0,13*,-6
SMILES,iPSC survival up,CRFBP-R2 block,CRFR2-BP ag,UCH37 DUB inh,Cardio protect,MIN6 prolif-1,MIN6 prolif-2
Cc1ccc(NC(=S)NNc2ncc(C(F)(F)F)cc2Cl)c(C)c1,0,24,-9,5,-5,-2,nt
O=[N+]([O-])c1cccc(C=NNc2nccnc2Cl)c1,nt,nt,nt,9,nt,nt,nt
CC(CC(=O)Nc1ccccc1C(F)(F)F)=NNC(=O)c1cnccn1,nt,nt,nt,-2,nt,nt,nt
Cc1cc(NC(=O)CSc2c3c(nc4ccccc24)CCC3)no1,2,-12,-3,5,6,16*,-6
COc1cc(NC(=O)CN(c2ccc(C)cc2)S(=O)(=O)c2c(C)n[nH]c2C)cc(OC)c1,2,-12,1,4,-2,0.0*,-6
CNC(=S)Nc1ccc([N+](=O)[O-])cc1C,0,34,0,2,-3,9.9*,-1
Nc1ncnc2c1ncn2[C@H]1C[C@H](O)[C@@H](COP(=O)(O)O)O1,-1,-3,1,-2,4,13*,0
CCOC(=O)C1(CCc2ccccc2)CCN(Cc2cnc(N(C)C)s2)CC1,-1,-25,-2,2,-10,-1,nt
COc1ccccc1NC(=O)CSc1c2c(nc3ccccc13)CCC2,-3,24,-2,6,7,8.4*,-6
Cn1c(=O)c2c(nc(NC3CCCCC3)n2Cc2ccccc2)n(C)c1=O,0,-5,0,8,5,-5,nt
CC(CC(=O)NC(C)C)=NNC(=O)C(c1ccccc1)c1ccccc1,nt,nt,nt,4,nt,nt,nt
Fc1ccccc1Cc1noc(CN2CCC(OCc3cccnc3)CC2)n1,0,-2,1,0,6,7.7*,-3
Cc1cc(C)nc(SCCC(=O)Nc2ccccc2)n1,-2,16,2,3,-2,-1,nt
CC(=O)Nc1ccc(S(=O)(=O)N(C)CC(=O)NN=Cc2cccc(O)c2)cc1,nt,nt,nt,1,nt,nt,nt
CCc1ccc(C2C(C#N)=C(N)SC(N)=C2C#N)cc1,0,-26,50*,9,-4,-3,nt
O=C(N/N=C/c1ccccn1)c1ccc2nc[nH]c2c1,0,-8,1,nt,1,7.8*,1
Cn1ccnc1C(=NNC(=O)c1ccccc1)c1cccc([N+](=O)[O-])c1,nt,nt,nt,4,nt,nt,nt
O=C(NCCCN1CCOCC1)C1CC(=O)N(CCc2ccccc2)C1 (stereo not drawn),0,8,0,-1,-6,2,nt
CC(=O)Nc1ccc(Oc2cnc3ccccc3n2)cc1,-1,-4,1,5,3,3,nt
Cc1ccc(N=Nc2c(=O)[nH]n3c(C)cc(C)nc23)cc1,-1,3,-2,8,20,-5,nt
COC(C(=O)Nc1ccnn1C1CCN(Cc2ccc(C)s2)CC1)c1ccccc1 (stereo not drawn),-1,-4,-1,1,1,9.2*,-3
